“Also recorded” adds a separate entry of the source.
Legend:
Sprague-Dawley rats [1] = assay: Conditioned taste aversion test; format: in vivo, rat
Sprague-Dawley rats [2] = assay: MCH-induced food intake in satiated rats; format: in vivo, rat; conditions: 2 nmole i.c.v.
In short: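 Cannulated male Sprague-Dawley rats were kept in wire-bottom cages >3 weeks and screened by drinking >5 ml/1 h after 50 ng angiotensin II. Satiated rats got 10 μl i.c.v. over 2 min at 7–8 a.m.: aCSF, MCH 2 nmole, or MCH plus test compound (1 or 5 nmole). Vehicles were DMSO-matched (up to 5% v/v). Food came 10 min later; cumulative intake over 4 h; ANOVA/Bonferroni.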

Dopamine D2s = Dopamine D2s (Homo sapiens, UniProt P14416); assay: Radioligand displacement; format: binding
Sequence of Dopamine D2s (P14416 1-414 isoform P14416-2): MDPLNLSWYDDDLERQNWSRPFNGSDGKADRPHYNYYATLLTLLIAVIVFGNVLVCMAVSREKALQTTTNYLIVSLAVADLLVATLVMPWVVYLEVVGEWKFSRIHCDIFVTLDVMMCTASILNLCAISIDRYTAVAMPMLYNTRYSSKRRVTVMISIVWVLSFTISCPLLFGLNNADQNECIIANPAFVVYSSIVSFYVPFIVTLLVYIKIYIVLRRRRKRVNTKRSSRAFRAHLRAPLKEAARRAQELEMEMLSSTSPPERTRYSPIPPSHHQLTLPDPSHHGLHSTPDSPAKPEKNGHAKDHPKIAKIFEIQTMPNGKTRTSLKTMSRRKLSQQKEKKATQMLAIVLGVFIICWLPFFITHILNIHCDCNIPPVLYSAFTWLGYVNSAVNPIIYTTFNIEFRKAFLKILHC

[3] = target: Nicotinic Acetylcholine α1, Bungarotoxin (Homo sapiens, UniProt P02708+P07510+Q07001); assay: biochemical; format: binding
Muscarinic M3 = Muscarinic M3 (Homo sapiens, UniProt P20309); assay: Radioligand displacement; format: binding
Sequence of Muscarinic M3 (P20309 whole entry): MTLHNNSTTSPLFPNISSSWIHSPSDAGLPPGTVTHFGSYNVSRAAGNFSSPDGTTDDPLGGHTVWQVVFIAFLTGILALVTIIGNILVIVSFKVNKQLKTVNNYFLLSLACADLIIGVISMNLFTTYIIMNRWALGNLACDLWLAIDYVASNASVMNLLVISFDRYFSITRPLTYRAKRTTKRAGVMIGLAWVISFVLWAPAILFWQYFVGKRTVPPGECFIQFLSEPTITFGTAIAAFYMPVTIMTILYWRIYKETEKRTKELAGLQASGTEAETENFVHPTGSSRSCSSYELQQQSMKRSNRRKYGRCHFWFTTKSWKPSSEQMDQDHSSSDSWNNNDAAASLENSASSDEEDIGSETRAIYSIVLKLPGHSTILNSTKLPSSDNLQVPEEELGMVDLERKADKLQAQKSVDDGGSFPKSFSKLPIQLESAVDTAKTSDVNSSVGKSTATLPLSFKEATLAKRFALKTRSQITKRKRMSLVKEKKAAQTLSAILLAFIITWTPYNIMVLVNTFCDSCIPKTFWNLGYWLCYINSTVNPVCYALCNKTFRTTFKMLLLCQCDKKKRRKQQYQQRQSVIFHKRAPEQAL

rat MCH1 receptor [4] = target: T1, rat MCH1 receptor (Rattus norvegicus, UniProt P97639); assay: MCH-induced Ca2+ mobilization; format: cell-based
T1 sequence (P97639 whole entry): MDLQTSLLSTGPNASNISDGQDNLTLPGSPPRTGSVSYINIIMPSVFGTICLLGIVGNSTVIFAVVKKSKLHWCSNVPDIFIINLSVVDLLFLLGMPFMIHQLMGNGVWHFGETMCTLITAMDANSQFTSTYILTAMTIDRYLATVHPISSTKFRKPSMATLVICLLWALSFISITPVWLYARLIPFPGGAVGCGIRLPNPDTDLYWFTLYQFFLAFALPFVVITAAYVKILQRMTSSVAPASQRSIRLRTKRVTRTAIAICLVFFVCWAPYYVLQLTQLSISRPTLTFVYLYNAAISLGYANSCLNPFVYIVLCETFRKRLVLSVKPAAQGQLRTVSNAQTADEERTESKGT

Adenosine A1 = Adenosine A1 (Homo sapiens, UniProt P30542); assay: Radioligand displacement; format: binding
Sprague-Dawley rats [5] = assay: Spontaneous locomotor activity; format: in vivo, rat
In short: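 Cannulated male Sprague-Dawley rats were acclimatized 60 min to a novel home cage, removed, given vehicle or 5 nmole test compound i.c.v., and returned at once. An infrared beam monitor (4 × 8 frame) recorded 60 min. Beam breaks changing location counted as ambulatory; all others as non-ambulatory fine movement. n=10.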

hERG channel = hERG channel (Homo sapiens, UniProt Q12809); assay: in vitro hERG electrophysiology assay; format: cell-based
Sequence of hERG channel (Q12809 whole entry): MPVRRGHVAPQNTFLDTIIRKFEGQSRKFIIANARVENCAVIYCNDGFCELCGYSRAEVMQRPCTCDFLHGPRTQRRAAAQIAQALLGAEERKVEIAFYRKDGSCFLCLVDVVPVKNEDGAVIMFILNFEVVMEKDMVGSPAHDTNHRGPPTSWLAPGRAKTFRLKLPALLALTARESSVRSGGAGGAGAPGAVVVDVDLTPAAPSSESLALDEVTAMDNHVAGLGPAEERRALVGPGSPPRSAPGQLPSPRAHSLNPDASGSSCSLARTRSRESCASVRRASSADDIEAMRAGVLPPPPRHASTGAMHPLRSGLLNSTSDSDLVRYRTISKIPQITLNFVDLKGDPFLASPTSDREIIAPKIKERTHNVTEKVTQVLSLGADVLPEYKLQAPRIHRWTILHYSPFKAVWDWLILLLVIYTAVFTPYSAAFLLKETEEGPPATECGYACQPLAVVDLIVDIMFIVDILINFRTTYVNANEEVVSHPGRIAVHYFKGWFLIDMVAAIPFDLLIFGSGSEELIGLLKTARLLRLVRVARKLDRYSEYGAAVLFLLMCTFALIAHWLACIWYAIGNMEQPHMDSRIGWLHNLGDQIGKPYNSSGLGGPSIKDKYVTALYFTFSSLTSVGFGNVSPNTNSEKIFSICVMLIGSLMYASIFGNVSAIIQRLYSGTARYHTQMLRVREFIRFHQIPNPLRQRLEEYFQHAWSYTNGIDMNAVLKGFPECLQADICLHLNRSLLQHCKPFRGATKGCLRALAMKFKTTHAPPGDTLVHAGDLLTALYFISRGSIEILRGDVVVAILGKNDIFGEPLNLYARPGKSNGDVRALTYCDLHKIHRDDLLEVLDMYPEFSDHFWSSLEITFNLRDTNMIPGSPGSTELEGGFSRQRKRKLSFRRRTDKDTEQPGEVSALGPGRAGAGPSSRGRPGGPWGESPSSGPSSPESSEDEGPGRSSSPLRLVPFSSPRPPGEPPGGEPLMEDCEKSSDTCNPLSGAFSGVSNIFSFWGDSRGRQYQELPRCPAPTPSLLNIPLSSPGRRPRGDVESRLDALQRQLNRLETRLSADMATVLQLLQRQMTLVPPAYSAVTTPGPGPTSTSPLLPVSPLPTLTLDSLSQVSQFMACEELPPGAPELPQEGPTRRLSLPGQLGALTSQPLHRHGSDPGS

rat MCH1 receptor [6] = target: T1, rat MCH1 receptor; format: binding
Dopamine D1 = Dopamine D1 (Homo sapiens, UniProt P21728); assay: Radioligand displacement; format: binding
[7] = Pharmacokinetics in rats after intravenous administration; format: in vivo; conditions: rat, plasma, 5 mg/kg
Phorobol Ester = assay: Radioligand displacement; conditions: read-out: BINDING Phorobol Ester; displacement of specific radioactive ligand
GPR103 = GPR103 (Homo sapiens, UniProt Q96P65); assay: Radioligand displacement; format: binding
GPR10 = GPR10 (Homo sapiens, UniProt P49683); assay: Selectivity FLIPR activity assay; format: cell-based
Sequence of GPR10 (P49683 whole entry, species assumed): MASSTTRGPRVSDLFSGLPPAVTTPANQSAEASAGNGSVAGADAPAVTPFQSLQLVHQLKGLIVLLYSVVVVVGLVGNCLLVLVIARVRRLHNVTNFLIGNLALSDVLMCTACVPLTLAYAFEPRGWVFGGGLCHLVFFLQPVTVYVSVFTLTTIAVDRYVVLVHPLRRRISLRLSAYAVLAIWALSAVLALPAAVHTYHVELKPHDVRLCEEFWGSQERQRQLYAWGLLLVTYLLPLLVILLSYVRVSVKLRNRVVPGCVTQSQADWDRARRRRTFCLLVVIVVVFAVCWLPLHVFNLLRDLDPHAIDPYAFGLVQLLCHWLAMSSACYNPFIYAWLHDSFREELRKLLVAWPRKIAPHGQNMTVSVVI
In short: (§1)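 Calcium FLIPR format: receptor-expressing cells were loaded 1 h at 37°C with fluo-4 in Hanks' balanced salt solution plus 20 mM HEPES (pH 7.4). Receptor activation was then measured as intracellular Ca2+ fluorescence in the presence of increasing test compound concentrations. The top concentration reported was 10 uM.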

Adenosine A2A = Adenosine A2A (Homo sapiens, UniProt P29274); assay: Radioligand displacement; format: binding
Sequence of Adenosine A2A (P29274 whole entry): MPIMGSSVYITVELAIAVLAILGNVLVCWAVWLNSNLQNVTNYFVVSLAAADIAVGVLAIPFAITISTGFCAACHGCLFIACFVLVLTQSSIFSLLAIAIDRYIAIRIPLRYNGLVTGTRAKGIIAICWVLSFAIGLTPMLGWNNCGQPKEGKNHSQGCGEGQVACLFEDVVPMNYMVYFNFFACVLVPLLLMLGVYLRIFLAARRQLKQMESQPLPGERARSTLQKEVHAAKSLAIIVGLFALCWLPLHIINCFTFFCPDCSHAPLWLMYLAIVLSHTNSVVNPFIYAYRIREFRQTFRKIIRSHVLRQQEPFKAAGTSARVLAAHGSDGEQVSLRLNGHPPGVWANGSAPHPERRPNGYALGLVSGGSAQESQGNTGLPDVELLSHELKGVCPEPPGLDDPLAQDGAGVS

Histamine H1 = Histamine H1 (Homo sapiens, UniProt P35367); assay: Radioligand displacement; format: binding
Opiate κ (KOR) = Opiate κ (KOR) (Homo sapiens, UniProt P41145); assay: Selectivity FLIPR activity assay; format: cell-based
In short: as §1

Muscarinic M2 = Muscarinic M2 (Homo sapiens, UniProt P08172); assay: Radioligand displacement; format: binding
Sequence of Muscarinic M2 (P08172 whole entry): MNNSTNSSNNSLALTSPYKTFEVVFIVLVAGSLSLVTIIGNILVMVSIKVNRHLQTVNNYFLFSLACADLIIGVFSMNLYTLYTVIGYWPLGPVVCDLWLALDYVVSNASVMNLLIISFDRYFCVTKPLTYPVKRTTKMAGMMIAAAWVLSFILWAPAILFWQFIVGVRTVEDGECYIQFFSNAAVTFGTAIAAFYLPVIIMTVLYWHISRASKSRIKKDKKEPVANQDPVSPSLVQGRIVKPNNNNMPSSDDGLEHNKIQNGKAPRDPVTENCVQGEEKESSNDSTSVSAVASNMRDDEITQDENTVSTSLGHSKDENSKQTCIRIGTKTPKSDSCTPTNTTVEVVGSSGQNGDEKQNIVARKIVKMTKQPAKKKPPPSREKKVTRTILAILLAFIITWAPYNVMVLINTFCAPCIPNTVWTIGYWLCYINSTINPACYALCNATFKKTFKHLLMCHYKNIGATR

Prostanoid EP4 = Prostanoid EP4 (Homo sapiens, UniProt P35408); assay: Radioligand displacement; format: binding
Adrenergic β1/β2 = assay: Radioligand displacement; conditions: read-out: BINDING Adrenergic β1/β2; displacement of specific radioactive ligand
Orexin 1R = Orexin 1R (Homo sapiens, UniProt O43613); assay: Selectivity FLIPR activity assay; format: cell-based
Sequence of Orexin 1R (O43613 whole entry): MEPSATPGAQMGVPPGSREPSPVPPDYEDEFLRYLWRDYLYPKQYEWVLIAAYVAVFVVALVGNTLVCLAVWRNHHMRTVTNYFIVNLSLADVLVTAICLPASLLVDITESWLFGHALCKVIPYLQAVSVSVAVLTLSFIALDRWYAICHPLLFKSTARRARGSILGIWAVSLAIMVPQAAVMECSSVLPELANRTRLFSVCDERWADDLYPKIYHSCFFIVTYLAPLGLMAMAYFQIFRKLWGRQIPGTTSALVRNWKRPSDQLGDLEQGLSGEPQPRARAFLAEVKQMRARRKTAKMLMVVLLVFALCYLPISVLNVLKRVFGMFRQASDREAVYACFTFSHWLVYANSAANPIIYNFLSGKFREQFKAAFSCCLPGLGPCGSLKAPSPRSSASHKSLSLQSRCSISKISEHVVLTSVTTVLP
In short: as §1

Rolipram = assay: Radioligand displacement; conditions: read-out: BINDING Rolipram; displacement of specific radioactive ligand
MCH2R = MCH2R (Homo sapiens, UniProt Q969V1); assay: Selectivity FLIPR activity assay; format: cell-based
In short: as §1

NPY2R = NPY2R (Homo sapiens, UniProt P49146); assay: Selectivity FLIPR activity assay; format: cell-based
Sequence of NPY2R (P49146 whole entry, species assumed): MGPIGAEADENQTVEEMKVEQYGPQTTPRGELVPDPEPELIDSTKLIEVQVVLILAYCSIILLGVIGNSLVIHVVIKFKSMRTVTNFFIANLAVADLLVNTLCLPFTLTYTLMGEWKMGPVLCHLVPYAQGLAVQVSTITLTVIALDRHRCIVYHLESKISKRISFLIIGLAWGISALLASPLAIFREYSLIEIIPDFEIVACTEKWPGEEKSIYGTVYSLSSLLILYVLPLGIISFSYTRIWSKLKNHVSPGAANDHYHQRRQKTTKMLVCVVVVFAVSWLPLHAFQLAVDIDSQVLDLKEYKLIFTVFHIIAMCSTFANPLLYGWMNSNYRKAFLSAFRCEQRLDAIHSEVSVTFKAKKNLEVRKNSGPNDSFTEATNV
In short: as §1

[8] = target: Transporter, Norepinephrine (NET) (Homo sapiens, UniProt P23975); assay: Radioligand displacement; format: binding
Opiate μ (OP3, MOP) = Opiate μ (OP3, MOP) (Homo sapiens, UniProt P35372); assay: Radioligand displacement; format: binding
Sequence of Opiate μ (OP3, MOP) (P35372 whole entry): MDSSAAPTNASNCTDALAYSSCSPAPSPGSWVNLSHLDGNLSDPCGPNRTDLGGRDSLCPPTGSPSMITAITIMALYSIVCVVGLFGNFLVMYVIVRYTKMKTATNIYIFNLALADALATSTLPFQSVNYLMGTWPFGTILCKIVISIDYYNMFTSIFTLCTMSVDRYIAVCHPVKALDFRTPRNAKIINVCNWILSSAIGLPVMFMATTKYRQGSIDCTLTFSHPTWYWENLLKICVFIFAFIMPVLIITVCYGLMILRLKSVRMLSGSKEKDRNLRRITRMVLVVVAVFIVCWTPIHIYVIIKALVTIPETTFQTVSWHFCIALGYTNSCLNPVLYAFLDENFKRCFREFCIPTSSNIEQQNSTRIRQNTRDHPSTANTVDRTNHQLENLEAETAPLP

[Cl-].[Li+] [LiCl, Lithium chloride, reference compound]
taste aversion effect (Sprague-Dawley rats [1]; 300 mg/kg, i.p., positive control, P<0.01 vs. vehicle group): robust taste aversion effect

CSCC[C@@H]1NC(=O)[C@@H](NC(=O)[C@H](CCCNC(=N)N)NC(=O)[C@H](CC(C)C)NC(=O)[C@H](CCSC)NC(=O)[C@H](CC(=O)O)NC(=O)[C@H](Cc2ccccc2)NC(=O)[C@@H](N)CC(=O)O)CSSC[C@@H](C(=O)N[C@@H](Cc2c[nH]c3ccccc23)C(=O)N[C@@H](CCC(N)=O)C(=O)N[C@H](C(=O)O)C(C)C)NC(=O)[C@@H]2CCCN2C(=O)[C@H](CCCNC(=N)N)NC(=O)[C@H](Cc2ccc(O)cc2)NC(=O)[C@H](C(C)C)NC(=O)[C@H](CCCNC(=N)N)NC(=O)CNC(=O)[C@H](CC(C)C)NC1=O [MCH, Melanin-concentrating hormone]
feeding after intracerebroventricular injection (Sprague-Dawley rats [2]): induced rapid and robust feeding

C[C@@H](CNCc1ccccc1)N1C[C@H](CCCNC(=N)N)N(CCc2cccc(F)c2)C1=S [TPI 1361-17, N-(3-{(4S)-1-[(1S)-2-(benzylamino)-1-methylethyl]-3-[2-(3-fluorophenyl)ethyl]-2-thioxoimidazolidin-4-yl}propyl)guanidine]
IC50 (Dopamine D2s): > 1000 nM | IC50 [3]: > 1000 nM | IC50 (Muscarinic M3): > 1000 nM | pA2 (Schild regression) (rat MCH1 receptor [4]; MCH dose response curves with increasing concentrations of antagonist): 9.43 | effect on basal Ca2+ level by itself (rat MCH1 receptor [4]; compound alone, no MCH): did not change the basal Ca^2+ level | Schild regression slope (rat MCH1 receptor [4]; r^2 = 0.975): 1.085 ± 0.010 | IC50 (Adenosine A1): > 1000 nM | ambulatory and non-ambulatory movements vs vehicle (Sprague-Dawley rats [5]; five nmole i.c.v., monitored for 60 minutes): no significant differences | detectable changes in movement (Sprague-Dawley rats [5]; five or one nmole i.c.v.): did not exhibit any detectable changes in movement | IC50 (hERG channel): > 10000 nM | activity in a hERG channel assay (hERG channel; result in words): not show activity; also recorded: no activity was detected | IC50 (rat MCH1 receptor [6]): 31.8 ± 8.66 nM | displacement of the binding of [125I] MCH (rat MCH1 receptor [6]; rat MCH1 receptor membranes): completely displaced | IC50 (Dopamine D1): > 1000 nM | Tmax [7]: 4.98 min | AUC(0-inf) ([7]; AUC0-∞ (mean value), intravenous, mean): 2440 ng·h/mL | half-life ([7]; plasma elimination half-life (mean value), intravenous, mean): 2.7 h | IC50 (Phorobol Ester): > 1000 nM | IC50 (GPR103): > 1000 nM | selectivity for MCH1 receptor compared to prolactin releasing peptide receptor (GPR10): more than 1,000 fold | IC50 (Adenosine A2A): > 1000 nM | IC50 (Histamine H1): > 1000 nM | selectivity for MCH1 receptor compared to kappa opioid receptors (Opiate κ (KOR)): more than 1,000 fold | IC50 (Muscarinic M2): > 1000 nM | IC50 (Prostanoid EP4): > 1000 nM | IC50 (Adrenergic β1/β2): > 1000 nM | aversive effect in taste aversion test (Sprague-Dawley rats [1]; 10 nmole, i.c.v., saccharin preference): did not result in any aversive effect | selectivity for MCH1 receptor compared to orexin 1R (Orexin 1R): more than 1,000 fold | IC50 (Rolipram): > 1000 nM | selectivity for MCH1 receptor compared to human MCH2 receptor (MCH2R): more than 1,000 fold | selectivity for MCH1 receptor compared to neuropeptide Y2 (NPY2R): more than 1,000 fold | IC50 [8]: > 1000 nM | IC50 (Opiate μ (OP3, MOP)): > 1000 nM

— publication PMC2633472 (European journal of pharmacology, 2008)
